Compound activity from PubChem BioAssay.
PKA-R1A act – activates the PKA-R1A holoenzyme complex; P00514+P68181; hit rate 0.083% among 340,000; activation, % at 11.4 µM; PKA-R1A dissociation, Cy5-IP20 fluorescence polarization; scaled: DMSO 0%, 113 µM cGMP 100%;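 active = percent activation above the mean of all tested compounds plus 3 SD, cut at about 19% in these data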;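 note: higher means more PKAc released from R1A so a rise in polarization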
PKA-R2B act – PKA-R2B complex activation; hit rate 0.079% among 340,000; PKA-R2B holoenzyme dissociation, Cy5-IP20 fluorescence polarization; R2B truncated from residue 108, S112A mutant; 0% DMSO only, 100% 113 µM cGMP; P22694+P31323; activation, % at 11.4 µM;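 active = activation above a cutoff set at the mean over all compounds plus 3 SD, cut at about 18% in these data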;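 note: higher means more holoenzyme dissociation and a rise in polarization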
CSN deneddyl inh – CSN deneddylation inhibition; Purified CSN, SCF-Nedd8-OG deneddylation, fluorescence polarization; inhibition, % at 12.5 µM; hit rate 0.38% among 360,000;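 active = pattern-corrected inhibition above about 35%, with an unprinted fluorescence ratio check between 0.5 and 1.5, limit read from the data, passing the limit was not always enough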
Target sequence (Q92905 whole entry, looked up, one chain of several): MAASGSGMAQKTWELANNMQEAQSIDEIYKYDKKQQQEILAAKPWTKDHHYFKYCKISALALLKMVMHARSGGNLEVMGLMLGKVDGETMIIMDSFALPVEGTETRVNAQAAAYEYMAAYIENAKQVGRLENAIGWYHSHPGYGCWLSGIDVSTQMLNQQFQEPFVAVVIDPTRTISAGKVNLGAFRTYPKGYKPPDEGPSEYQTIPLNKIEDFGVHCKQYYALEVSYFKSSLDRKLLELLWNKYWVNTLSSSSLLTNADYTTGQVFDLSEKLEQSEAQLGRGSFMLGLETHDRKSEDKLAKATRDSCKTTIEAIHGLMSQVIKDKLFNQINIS
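Test system: Human Csn5 produced in HEK293T cells | Compound: 12.5 µM single point | Times: 90 min, room temperature | Signal: Fluorescence polarization readout | Read-out basis: % inhibition of substrate cleavage by Csn5 | Controls: no-enzyme wells high, enzyme-with-substrate wells low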
HNF4A DNA FP – change in binding of human HNF4 alpha to DNA. P41235. HNF4a-FITC DNA binding, fluorescence polarization, 1 h. activity change, % at 10 µM. hit rate 0.3% among 360,000. AID 1224865; in the data active = activity change above about 30%, passing the limit was not always enough
TPT1 inh – blocks Candida albicans tRNA 2'-phosphotransferase. inhibition, % at 5 µM. AID 1962. recombinant caTPT1, FP RNA substrate dephosphorylation. hit rate 0.81% among 300,000;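 active = inhibition above the mean of all tested compounds plus 3 SD, set per screening campaign, cut at about 24% in these data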
Rpn11 inh – blocks the human proteasome subunit Rpn11. human 26S proteasome, Ub4-pepOG fluorescence polarization; 20S core pre-blocked with epoxomicin. calls only at 20 µM. hit rate 0.59% among 360,000. AID 588493;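 active = inhibition at 20 µM, scaled to each plate's controls, above about 33%, limit read from the data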
Hits are given with their value; – = inactive; · = not tested or not shown; + = active, no number; ! = a repeat was not active. The list is not random: actives were taken first. Their share in the collection is about 1.6%.

SMILES	PKA-R1A act	PKA-R2B act	CSN deneddyl inh	HNF4A DNA FP	TPT1 inh	Rpn11 inh
Cc1noc(/C=C/c2ccco2)c1S(=O)(=O)N1CCC(C(=O)N2c3ccccc3CC2C)CC1 (stereo unspecified)	–	–	–	44.4	–	–
O=C(CSc1nnnn1-c1ccccc1)Nc1nsc(-c2ccc(Cl)cc2)n1	–	–	–	–	–	–
FC(F)(F)c1cccc(NC(=S)NNC(=S)Nc2cccc(C(F)(F)F)c2)c1	·	·	·	·	–	·
COc1ccc(C2CC(c3ccc(F)cc3)=NN2c2ccccc2)cc1OC (stereo unspecified)	–	–	–	–	–	+
C#CCOCCOCCOCCNc1nc(N2CCN(C(=O)CCCCCCCCCCNC(=O)Cn3cc(CCCCCN)nn3)CC2)nc(N2CCN(C(=O)CCCCCCCCCCNC(=O)Cn3cc(CCCCCN)nn3)CC2)n1	–	–	60	38	–	–
CC(Sc1ncc(C#N)c(N)n1)C(=O)Nc1ccccc1 (stereo unspecified)	–	–	54	–	–	–
COc1ccc(S(=O)(=O)N2CCCC(C(F)(F)F)C2)cc1 (stereo unspecified)	–	–	–	–	–	–
CCOC(=O)C1=C(O)/C(=C\c2ccc(CNC(=O)C(=O)Nc3ccccc3)o2)N=C1C	–	–	41	–	–	–
COCCCn1c(C(=O)Nc2ccc3c(c2)OCO3)cc2c(=O)n3cccc(C)c3nc21	–	–	41.9	–	·	–
CCOC(=O)C1=CN(Cc2cccc(F)c2)S(=O)(=O)N(C)C1c1ccccc1 (stereo unspecified)	–	–	103	–	·	–
COc1cc2c3nnc(-c4ccc(F)cc4)c-3cn(Cc3cccc(F)c3)c2cc1OC	–	–	–	115.4	–	·
COc1ccc(-c2csc(Nc3ccc(S(N)(=O)=O)cc3)n2)cc1	–	–	–	–	–	–
Cc1ccc(S(=O)(=O)CC(=O)Nc2ccc(Cl)cn2)cc1	–	–	–	34	–	–
C#CCOCCOCCOCCNc1nc(N2CCN(C(=O)[C@H](CCCCN)n3cc([C@@H](N)C(C)CC)nn3)CC2)nc(N2CCN(C(=O)[C@H](Cc3cc4ccccc4[nH]3)n3cc([C@@H](N)CC(C)C)nn3)CC2)n1 (stereo partly specified)	–	–	45	49	–	–
C#CCOCCOCCOCCNc1nc(N2CCN(C(=O)CCCCCCCCCCNC(=O)[C@H]([C@@H](C)CC)n3cc(CCCCN=C(N)N)nn3)CC2)nc(N2CCN(C(=O)CCCCCCCCCCNC(=O)[C@H](CO)n3cc(CCCCCN)nn3)CC2)n1	–	–	106	–	–	+
CC(=O)c1ccc(NC(=O)c2cn(-c3ccccc3)nc2-c2ccncc2)cc1	–	–	–	–	–	–
Cc1cc[n+](CCc2ccccc2)cc1C	–	–	–	–	–	–
O=C(Nc1ccc2c(c1)OCCO2)C1CCC1	–	–	–	68	–	–
Cc1cccc(C)c1NCC(=O)N1CCN(Cc2ccccc2)CC1	–	–	–	–	–	–
CCCc1nnc(SCC(=O)N2CCCCC2)n1CCCOC	–	–	–	–	–	–
O=C(OCC(=O)N1CCOCC1)c1ccc(Br)cc1	–	–	–	–	–	–
O=C1NC[C@H](CC2CCCCC2)N(CCc2cccc3ccccc23)C1=O	·	·	59.7	–	·	·
Cc1cc(C)cc(NC(=S)Nc2cccc3cnccc23)c1	–	–	37.1	–	·	–
CC(C)Cn1c(NCCO)nc2ccccc21	–	–	–	–	–	–
Nc1ccc(-c2nc3ccccc3s2)cn1	–	–	–	–	–	–
SMILES	PKA-R1A act	PKA-R2B act	CSN deneddyl inh	HNF4A DNA FP	TPT1 inh	Rpn11 inh
O=C(Cc1cccc2ccccc12)NCC(=O)Nc1ccccc1F	–	–	–	–	–	–
CCN(C1CCCCC1)S(=O)(=O)CCNC(=O)c1ccc(OC)cc1	–	–	–	–	·	–
C#CCOCCOCCOCCNc1nc(N2CCN(C(=O)CCCCCCCCCCNC(=O)[C@H]([C@@H](C)CC)n3cc(CCCCCN)nn3)CC2)nc(N2CCN(C(=O)CCCCCCCCCCNC(=O)[C@H]([C@@H](C)CC)n3cc(CCCCN=C(N)N)nn3)CC2)n1	–	–	116	–	–	+
Cc1ccc(C(=O)NNC(=O)c2ccc(S(=O)(=O)N3CCCCC3)cc2)cc1	–	–	–	–	·	–
O=C1NC[C@H](CC2CCCCC2)N(CCc2cc(C(F)(F)F)cc(C(F)(F)F)c2)C1=O	·	·	48.3	–	·	·
CC(=O)Oc1cccc(/C=C2\C=C(c3ccc(C)cc3)OC2=O)c1	–	–	–	–	–	–
CC(OC(=O)c1cccc(Cl)c1)C(=O)NC1CCCCC1C (stereo unspecified)	–	–	57.4	–	–	–
COc1ccc(/C=C2\SC(=O)N(CCNC(=O)C3CCN(S(=O)(=O)c4cccs4)CC3)C2=O)cc1	–	–	–	31	–	–
COc1ccc(-c2cnc3c(NC(C)=O)cc(-c4ccsc4)cn23)cc1OC	·	·	–	–	·	+
C(C#CCCCCCCCCC[n+]1ccccc1)#CCCCCCCCCC[n+]1ccccc1	–	–	35.3!	77.3	–	–
COc1cc2c(cc1NC(=O)CSc1nnc(Cc3cccs3)n1Cc1ccco1)oc1ccccc12	–	–	–	–	–	–
Cn1[nH]c(CSc2ccc(Cl)cc2)cc1=O	–	–	–	–	–	–
Cc1c(S(=O)(=O)N2CCCCC2)c(=O)n(C)c(=O)n1C	–	–	64	–	–	–
Cc1c(/C=C2\SC(=Nc3cccc(C(=O)O)c3)NC2=O)c2ccccc2n1C	–	–	–	–	–	–
O=C(O)CCCCC1CCSS1 (stereo unspecified)	–	–	35	–	–	–
Cc1cc(NC(=O)/C(C#N)=C\c2ccc(-c3ccc(SC(F)F)cc3)o2)n(-c2ccccc2)n1	–	–	81	–	·	·
OCCNc1nc(Nc2cc(Cl)ccc2OC2CCCC2)nc(N2CCCC2)n1	–	–	–	–	–	–
CC(=O)/C=C(\C)N=Nc1c(O)[nH]c2ccccc12	–	–	–	–	–	–
CC(C)(C)NC(=O)C1(C)CCC(=O)N1C1CCN(Cc2ccccc2)CC1 (stereo unspecified)	·	·	86	–	·	–
COCCCn1c(=O)/c(=C\c2ccc(OC(F)F)c(OC)c2)s/c1=C(/C#N)C(N)=O	–	–	–	51	–	·
C#CCOCCOCCOCCNc1nc(N2CCN(C(=O)C([C@@H](C)O)n3cc([C@@H](N)CCCCN)nn3)CC2)nc(N2CCN(C(=O)[C@H](CCCCN)n3cc([C@@H](N)CC(N)=O)nn3)CC2)n1 (stereo partly specified)	–	–	–	–	·	–
Nc1nc(C(F)(F)F)cc(=O)[nH]1	–	–	–	–	–	–
CN1CCC[C@@H]1CCNC(=O)c1cccc2c1C(=O)c1ccc(N3CCCC3)cc1S2(=O)=O	–	–	–	63	·	·
CCOC(=O)c1ccc(N/C=C/C(=O)c2ccc(OC)c(OC)c2)cc1	–	–	101	–	–	–
CCOc1ccc2nc(SCC(=O)Nc3cc(C)on3)c(C)cc2c1	–	–	–	–	–	–
C=CC(=O)Nc1cccc(Oc2ccnc3[nH]ccc23)c1	–	–	122	–	·	+
COc1ccc(-c2ccc(-c3noc(-c4ccccc4OC)n3)c(OC)n2)cc1	–	–	–	44	–	–
COc1cc(OC)c2c(O)c3c(c(-c4c5c(c(O)c6c(OC)cc(OC)cc46)CO[C@@H](C)[C@H]5O)c2c1)[C@H](O)[C@H](C)OC3	–	–	–	–	–	+
CC(Nc1ccc(F)cc1F)C(=O)NC(=O)NC1CCCCC1 (stereo unspecified)	–	–	–	144	–	–
